Calls of active or inactive are those of the source. No cut-off for these calls is given here.

The target of data set [1] is Indoleamine 2,3-dioxygenase 1 (Homo sapiens) (UniProt P14902). The data set is described as follows: Inhibition of human IDO using L-tryptophan as substrate at 25 uM by colorimetric method. An outline of the steps:
(§1)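 Human IDO activity read colourimetrically, rmTDO activity read fluorometrically; compounds tested in vitro at […]; percent inhibition as mean ± SD, n = 3.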

Data set [2] has as its target T1, MAO-A (amine oxidase [flavin-containing] A) (Homo sapiens, UniProt P21397).
T1 sequence (P21397 whole entry): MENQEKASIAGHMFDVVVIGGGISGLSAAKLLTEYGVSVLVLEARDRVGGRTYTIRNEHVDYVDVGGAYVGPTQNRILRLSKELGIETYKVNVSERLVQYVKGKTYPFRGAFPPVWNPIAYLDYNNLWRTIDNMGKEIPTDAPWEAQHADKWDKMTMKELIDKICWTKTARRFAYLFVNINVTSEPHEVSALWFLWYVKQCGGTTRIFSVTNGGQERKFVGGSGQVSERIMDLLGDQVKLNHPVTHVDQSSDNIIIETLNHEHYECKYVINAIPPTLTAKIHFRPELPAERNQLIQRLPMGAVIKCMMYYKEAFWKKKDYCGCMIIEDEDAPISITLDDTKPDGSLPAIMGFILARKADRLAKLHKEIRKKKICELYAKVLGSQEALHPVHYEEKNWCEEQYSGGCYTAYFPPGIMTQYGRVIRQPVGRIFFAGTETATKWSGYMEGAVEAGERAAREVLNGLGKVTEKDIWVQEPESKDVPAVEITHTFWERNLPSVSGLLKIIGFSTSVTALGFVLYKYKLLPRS
The data set is described as follows: (§2) Inhibition of human recombinant MAOA expressed in baculovirus-infected BTI insect cells at 10 uM after 1 hr by MAO-GLO two-step bioluminescence assay. In outline: (§3)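 Recombinant human MAO-A or MAO-B from baculovirus-infected BTI insect cells; test compound at […], in triplicate in vitro; activity measured by luminescent method (Valley et al.); percent inhibition given as mean ± SD, n = 3.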

Data set [3] concerns the target T2, Tryptophan 2,3-dioxygenase (Ralstonia metallidurans (strain CH34 / ATCC 43123 / DSM 2839)) (UniProt Q1LK00).
T2 sequence (whole entry): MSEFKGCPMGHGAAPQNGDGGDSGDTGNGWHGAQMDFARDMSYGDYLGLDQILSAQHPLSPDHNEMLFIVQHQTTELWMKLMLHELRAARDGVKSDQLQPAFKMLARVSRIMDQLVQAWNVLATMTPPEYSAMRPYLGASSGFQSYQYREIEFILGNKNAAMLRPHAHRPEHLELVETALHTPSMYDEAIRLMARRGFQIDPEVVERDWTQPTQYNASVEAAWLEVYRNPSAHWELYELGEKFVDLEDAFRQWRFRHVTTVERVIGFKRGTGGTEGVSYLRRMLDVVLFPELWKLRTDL
In words: Inhibition of Ralstonia metallidurans TDO using L-tryptophan as substrate at 25 uM by fluorimetric method. The following applies: Cupriavidus metallidurans. In outline: as §1

The target of data set [4] is T3, MAO-B (amine oxidase [flavin-containing] B) (Homo sapiens, UniProt P27338).
T3 sequence (P27338 whole entry): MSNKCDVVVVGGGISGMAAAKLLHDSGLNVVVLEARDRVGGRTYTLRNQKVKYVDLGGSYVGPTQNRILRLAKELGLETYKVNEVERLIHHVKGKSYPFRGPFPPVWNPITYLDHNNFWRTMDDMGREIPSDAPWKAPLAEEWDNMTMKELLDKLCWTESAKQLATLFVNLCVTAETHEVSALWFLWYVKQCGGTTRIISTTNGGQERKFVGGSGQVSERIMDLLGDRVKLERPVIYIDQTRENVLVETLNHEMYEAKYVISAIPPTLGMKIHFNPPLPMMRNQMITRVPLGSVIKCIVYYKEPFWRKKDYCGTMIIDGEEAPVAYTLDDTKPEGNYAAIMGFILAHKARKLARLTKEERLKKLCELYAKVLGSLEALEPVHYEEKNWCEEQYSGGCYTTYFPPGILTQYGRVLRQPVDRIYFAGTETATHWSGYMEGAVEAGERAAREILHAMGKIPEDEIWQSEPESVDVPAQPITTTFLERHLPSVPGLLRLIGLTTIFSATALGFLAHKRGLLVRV
The data set is described as follows: Inhibition of human recombinant MAOB expressed in baculovirus-infected BTI insect cells at 10 uM after 1 hr by MAO-GLO two-step bioluminescence assay. In outline: as §3

For data set [5], the target named is T4, Amine oxidase [flavin-containing] A (Homo sapiens, UniProt P21397).
T4 sequence (P21397 whole entry): T1 sequence (P21397 whole entry)
The data set is described as §2. The note with it: 1 h, 10 µM. An outline of the steps:
as §3

In data set [6] the target is T5, Amine oxidase [flavin-containing] B (Homo sapiens, UniProt P27338).
T5 sequence (P27338 whole entry): T3 sequence (P27338 whole entry)
The data set is described as follows: Inhibition of human recombinant MAOB expressed in baculovirus-infected BTI insect cells after 1 hr by Cheng-Prusoff equation analysis.

Data set [7] has as its target T5, Amine oxidase [flavin-containing] B. The data set is described as follows: Inhibition of human recombinant MAOB expressed in baculovirus-infected BTI insect cells by Lineweaver-Burk plot analysis.

Sequence of Indoleamine 2,3-dioxygenase 1 (Homo sapiens) (P14902 whole entry, looked up): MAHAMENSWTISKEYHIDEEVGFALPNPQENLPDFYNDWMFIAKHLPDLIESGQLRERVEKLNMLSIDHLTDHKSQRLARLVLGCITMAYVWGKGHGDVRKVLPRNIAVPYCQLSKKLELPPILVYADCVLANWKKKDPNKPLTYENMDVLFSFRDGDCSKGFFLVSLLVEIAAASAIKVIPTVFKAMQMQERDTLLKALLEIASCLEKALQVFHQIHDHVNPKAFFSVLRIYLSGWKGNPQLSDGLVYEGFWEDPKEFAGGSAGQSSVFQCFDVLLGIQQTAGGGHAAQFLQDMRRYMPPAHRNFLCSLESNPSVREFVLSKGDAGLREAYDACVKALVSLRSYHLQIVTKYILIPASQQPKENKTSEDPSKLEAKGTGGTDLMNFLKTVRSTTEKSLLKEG

Compound `O=C1c2ccc(OCc3ccccc3)cc2-c2nnc(-c3cccc(C(F)(F)F)c3)cc21` had an inhibition in data set [1] of 17%. The inhibition at 1 h, 10 µM in data set [2] came to 10%; in data set [4] it was 7%. Besides, the inhibition result in data set [3] was “inactive”.
On to `O=C1c2ccc(OCCCC(F)(F)F)cc2-c2nnc(-c3cccc(C(F)(F)F)c3)cc21`, for which, in data set [1], the inhibition entry is “inactive”. In addition, in data set [5], the “inhibition (INH)” value is reported as “Not Active”. This compound showed an inhibition in data set [3] of 20%. Moreover, in data set [4], the inhibition at 1 h, 10 µM was 57%.
Taken in the same sequence, the figures for `COc1ccc2c(c1)-c1nnc(-c3cccc(C(F)(F)F)c3)cc1C2=O` were “inactive”, “Not Active”, 18% and 36%.
As for `Cc1cccc(COc2ccc3c(c2)-c2nnc(C)cc2C3=O)c1`, the values for the inhibition in data set [1] and in data set [3] were 14% and 66%, respectively. In data set [6], the Ki turned out to be 480 nM. Besides, the inhibition at 1 h, 10 µM in data set [2] was 17%; in data set [4] it was 90%.
As for `Cc1cc2c(nn1)-c1cc(OCCCC(F)(F)F)ccc1C2=O`, the figures for the inhibition in data set [1] and in data set [3] were 19% and 31%, respectively. Also, the “inhibition (INH)” value in data set [5] was “Not Active”. Also, the inhibition at 1 h, 10 µM in data set [4] came to 92%.
For `Cc1cc2c(nn1)-c1cc(OCc3cccc(Cl)c3)ccc1C2=O`, the inhibition in data set [1] stood at 25%; in data set [3] it was 19%. Also, the results for the Ki in data set [7] and in data set [6] were 110 nM and 160 nM, respectively. Besides, the inhibition at 1 h, 10 µM in data set [2] was determined as 15%; in data set [4], 93%.

In general, inhibition refers to the drop in the measured response relative to a control, in per cent. The Ki is the dissociation constant of the complex between target and ligand, obtained from inhibition or displacement.

(Values after ChEMBL document CHEMBL1914298, “Synthesis and inhibition study of monoamine oxidase, indoleamine 2,3-dioxygenase and tryptophan 2,3-dioxygenase by 3,8-substituted 5H-indeno[1,2-c]pyridazin-5-one derivatives” (Eur J Med Chem, 2011).)
